Measurements taken from ChEMBL document CHEMBL4041498, “Antibacterial and Cytotoxic Actinomycins Y6-Y9 and Zp from Streptomyces sp. Strain Gö-GS12” (J Nat Prod, 2016).
≈ marks a conversion by molar mass, not a printed value. Numbered stars: 1 amine (or outer) side, 2 acyl side, 3 side chain; on linkers, the order of the positions; unused ones are H or OH. Bridge positions count the residues as written; N and C are the ends. Square brackets hold non-standard residues; d marks the D form. Peptide text beside a SMILES is read from it. I, II: the chains in the order shown. Actinocin(1to9) = Cc1c2oc3c(C)ccc(C(=O)[*:2])c3nc-2c(C(=O)[*:1])c(N)c1=O; Actinocin(9to1) = Cc1c2oc3c(C)ccc(C(=O)[*:1])c3nc-2c(C(=O)[*:2])c(N)c1=O; Pro(3S-OH,5S-Me) = C[C@H]1C[C@H](O)[C@@H](C(=O)O)N1; X2 = O=C([C@@H](N[*:1])[C@@H](CCl)O[*:3])[*:2]; X1 = O=C([C@@H](N[*:1])[C@@H](CO)O[*:3])[*:2]; Pro(5S-Me) = C[C@H]1CC[C@@H](C(=O)O)N1; Pro(4-oxo) = O=C1CN[C@H](C(=O)O)C1; NMeV = CN[C@H](C(=O)O)C(C)C; NMeA = CN[C@@H](C)C(=O)O; Sar = CNCC(=O)O

What was measured:
Staphylococcus aureus = experiment: Antibacterial activity against Staphylococcus aureus ATCC 6538 after incubated for 16 to 48 hrs at 28 to 37 degC by spectrofluorometric method; assay type: functional
Method in brief: (§1)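 Overnight cultures (16 h, 37 °C, 250 rpm) were grown in tryptic soy broth (S. aureus, M. luteus), LB (B. subtilis, E. coli), nutrient broth (S. enterica), Middlebrook 7H9 + OADC (M. aurum) or YAPD (S. cerevisiae). They were diluted to OD600 ~0.1 and exposed to serial dilutions from a final maximum of ~10 μg/mL, then shaken at 160 rpm. OD600 was normalized to DMSO control, and MIC was taken as the lowest concentration inhibiting growth.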

Micrococcus luteus = experiment: Antibacterial activity against Micrococcus luteus ATCC 15307 after incubated for 16 to 48 hrs at 28 to 37 degC by spectrofluorometric method; assay type: functional; method in brief: as §1
Bacillus spizizenii = experiment: Antibacterial activity against Bacillus subtilis ATCC 6633 after incubated for 16 to 48 hrs at 28 to 37 degC by spectrofluorometric method; assay type: functional; method in brief: as §1
Mycolicibacterium aurum = experiment: Antibacterial activity against Mycobacterium aurum ATCC 23366 after incubated for 16 to 48 hrs at 28 to 37 degC […]; assay type: functional
[1] = Antibacterial activity against Salmonella enterica ATCC 10708 after incubated for 16 to 48 hrs at 28 to 37 degC by spectrofluorometric method; assay type: functional; method in brief: as §1
Escherichia coli = experiment: Antibacterial activity against Escherichia coli ATCC 12435 after incubated for 16 to 48 hrs at 28 to 37 degC by spectrofluorometric method; assay type: functional; method in brief: as §1
Saccharomyces cerevisiae = experiment: Antifungal activity against Saccharomyces cerevisiae ATCC 204508 after incubated for 16 to 48 hrs at 28 to 37 degC by spectrofluorometric method; assay type: functional
PC-3 = experiment: Cytotoxicity against human PC3 cells assessed as reduction in cell viability after 48 hrs by alamar blue assay; assay type: functional, cell-based; details: PC-3, 48 h
Method in brief: (§2)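 A549 cells were grown in DMEM/F-12 Kaighn's and PC3 cells in MEM/EBSS, both with 10% heat-inactivated FBS, penicillin/streptomycin and 2 mM L-glutamine. Cells were seeded at 5 × 10^3 per well, attached 24 h at 37 °C in 5% CO2, then exposed for 2 days. Values are % of untreated control from three independent experiments.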

A549 = experiment: Cytotoxicity against human A549 cells assessed as reduction in cell viability after 48 hrs by alamar blue assay; assay type: functional, cell-based; details: A549, 48 h; method in brief: as §2

| Compound | MIC (Staphylococcus aureus) [µg/mL] | MIC (Micrococcus luteus) [µg/mL] | MIC (Bacillus spizizenii) [µg/mL] | MIC (Mycolicibacterium aurum) [µg/mL] | MIC [1] [µg/mL] | MIC (Escherichia coli) [µg/mL] | MIC (Saccharomyces cerevisiae) [µg/mL] | EC50 (PC-3) [nM] | EC50 (A549) [nM] |
| --- | --- | --- | --- | --- | --- | --- | --- | --- | --- |
| Cc1c2oc3c(C)ccc(C(=O)N[C@@H]4C(=O)N[C@H](C(C)C)C(=O)N5[C@H](C(=O)N(C)CC(=O)N(C)[C@@H](C(C)C)C(=O)O[C@@H]4C)[C@@H](O)C[C@@H]5C)c3nc-2c2c(c1=O)N[C@H]([C@@H]1NC(=O)[C@H](C)N(C)C(=O)CN(C)C(=O)[C@@H]3CC(=O)CN3C(=O)[C@@H](C(C)C)NC1=O)COC2=O | 2.37 (≈ 1.87 µM) | 0.59 (≈ 0.465 µM) | 0.59 (≈ 0.465 µM) | 0.95 (≈ 0.748 µM) | > 9.46 | > 9.46 | 9.46 (≈ 7.45 µM) | 76.7 | 71.5 |
| Cc1c2oc3c(C)ccc(C(=O)N[C@@H]4C(=O)N[C@H](C(C)C)C(=O)N5[C@@H](C)CC[C@H]5C(=O)N(C)CC(=O)N(C)[C@@H](C(C)C)C(=O)O[C@@H]4C)c3nc-2c(C(=O)N[C@@H]2C(=O)N[C@H](C(C)C)C(=O)N3CC(=O)C[C@H]3C(=O)N(C)CC(=O)N(C)[C@@H](C)C(=O)O[C@@H]2C)c(N)c1=O (I: T[dV][Pro(4-oxo)][Sar][NMeA] / II: T[dV][Pro(5S-Me)][Sar][NMeV]; ester I:1-I:C, II:1-II:C; linker I:N-II:N via Actinocin(1to9)) |  | 0.003 (≈ 0.00239 µM) |  |  | > 9.57 |  |  |  |  |
| Cc1c2oc3c(C)ccc(C(=O)N[C@@H]4C(=O)N[C@H](C(C)C)C(=O)N5[C@H](C(=O)N(C)CC(=O)N(C)[C@@H](C(C)C)C(=O)O[C@@H]4C)[C@@H](O)C[C@@H]5C)c3nc-2c(C(=O)N[C@@H]2C(=O)N[C@H](C(C)C)C(=O)N3CC(=O)C[C@H]3C(=O)N(C)CC(=O)N(C)[C@@H](C)C(=O)O[C@@H]2CCl)c(N)c1=O (I: [X2][dV][Pro(4-oxo)][Sar][NMeA] / II: T[dV][Pro(3S-OH,5S-Me)][Sar][NMeV]; ester I:1-I:C, II:1-II:C; linker I:N-II:N via Actinocin(1to9)) |  |  |  |  | > 9.2 |  |  |  |  |
| Cc1c2oc3c(C)ccc(C(=O)N[C@@H]4C(=O)N[C@H](C(C)C)C(=O)N5[C@H](C(=O)N(C)CC(=O)N(C)[C@@H](C(C)C)C(=O)O[C@@H]4C)[C@@H](O)C[C@@H]5C)c3nc-2c(C(=O)OC[C@H](O)[C@@H]2NC(=O)[C@H](C)N(C)C(=O)CN(C)C(=O)[C@@H]3CC(=O)CN3C(=O)[C@@H](C(C)C)NC2=O)c(N)c1=O | > 9.33 | 4.67 (≈ 3.63 µM) | > 9.33 | > 9.33 | > 9.33 | > 9.33 | > 9.33 |  |  |
| Cc1c2oc3c(C)ccc(C(=O)N[C@@H]4C(=O)N[C@H](C(C)C)C(=O)N5CCC[C@H]5C(=O)N(C)CC(=O)N(C)[C@@H](C(C)C)C(=O)O[C@@H]4C)c3nc-2c(C(=O)N[C@@H]2C(=O)N[C@H](C(C)C)C(=O)N3CCC[C@H]3C(=O)N(C)CC(=O)N(C)[C@@H](C(C)C)C(=O)O[C@@H]2C)c(N)c1=O [DACTINOMYCIN] (I: T[dV]P[Sar][NMeV] / II: T[dV]P[Sar][NMeV]; ester I:1-I:C, II:1-II:C; linker I:N-II:N via Actinocin(1to9)) | 0.006 (≈ 0.00478 µM) | 0.003 (≈ 0.00239 µM) | 0.002 (≈ 0.00159 µM) | 0.6 (≈ 0.478 µM) | 9.57 (≈ 7.62 µM) |  | 4.79 (≈ 3.82 µM) |  |  |
| Cc1c2oc3c(C)ccc(C(=O)N[C@@H]4C(=O)N[C@H](C(C)C)C(=O)N5[C@H](C(=O)N(C)CC(=O)N(C)[C@@H](C(C)C)C(=O)O[C@@H]4C)[C@@H](O)C[C@@H]5C)c3nc-2c(C(=O)N[C@@H]2C(=O)N[C@H](C(C)C)C(=O)N3CC(=O)C[C@H]3C(=O)N(C)CC(=O)N(C)[C@@H](C)C(=O)O[C@@H]2C)c(N)c1=O (I: T[dV][Pro(4-oxo)][Sar][NMeA] / II: T[dV][Pro(3S-OH,5S-Me)][Sar][NMeV]; ester I:1-I:C, II:1-II:C; linker I:N-II:N via Actinocin(1to9)) |  |  |  |  | > 9.45 |  |  |  |  |
| Cc1c2oc3c(C)ccc(C(=O)N[C@@H]4C(=O)N[C@H](C(C)C)C(=O)N5[C@@H](C)CC[C@H]5C(=O)N(C)CC(=O)N(C)[C@@H](C(C)C)C(=O)O[C@@H]4C)c3nc-2c(C(=O)N[C@@H]2C(=O)N[C@H](C(C)C)C(=O)N3[C@@H](C)CC[C@H]3C(=O)N(C)CC(=O)N(C)[C@@H](C(C)C)C(=O)O[C@@H]2C)c(N)c1=O (I: T[dV][Pro(5S-Me)][Sar][NMeV] / II: T[dV][Pro(5S-Me)][Sar][NMeV]; ester I:1-I:C, II:1-II:C; linker I:N-II:N via Actinocin(9to1)) |  |  | 0.006 (≈ 0.00467 µM) |  | > 9.36 |  |  |  |  |
| Cc1c2oc3c(C)ccc(C(=O)N[C@@H]4C(=O)N[C@H](C(C)C)C(=O)N5[C@H](C(=O)N(C)CC(=O)N(C)[C@@H](C(C)C)C(=O)O[C@@H]4C)[C@@H](O)C[C@@H]5C)c3nc-2c(C(=O)OC[C@H](O)[C@@H]2NC(=O)[C@H](C)N(C)C(=O)CN(C)C(=O)[C@@H]3C[C@@H](O)CN3C(=O)[C@@H](C(C)C)NC2=O)c(N)c1=O | > 9.32 | 4.66 (≈ 3.61 µM) | > 9.32 | > 9.32 | > 9.32 | > 9.32 | > 9.32 |  |  |
| Cc1c2oc3c(C)ccc(C(=O)N[C@@H]4C(=O)N[C@H](C(C)C)C(=O)N5[C@H](C(=O)N(C)CC(=O)N(C)[C@@H](C(C)C)C(=O)O[C@@H]4C)[C@@H](O)C[C@@H]5C)c3nc-2c(C(=O)N[C@@H]2C(=O)N[C@H](C(C)C)C(=O)N3CC(=O)C[C@H]3C(=O)N(C)CC(=O)N(C)[C@@H](C)C(=O)O[C@@H]2CO)c(N)c1=O (I: [X1][dV][Pro(4-oxo)][Sar][NMeA] / II: T[dV][Pro(3S-OH,5S-Me)][Sar][NMeV]; ester I:1-I:C, II:1-II:C; linker I:N-II:N via Actinocin(1to9)) |  | 0.12 (≈ 0.0932 µM) |  |  | > 9.33 |  |  |  |  |
